ED20, inhibition and dP/dt20 data for 48 molecules are collected here from ChEMBL document CHEMBL1126878, “4,5-Dihydro-1-phenyl-1H-2,4-benzodiazepines: novel antiarrhythmic agents” (J Med Chem, 1993).

Data set [1] deals with Cavia porcellus. The data set can be described thus: Effective dose in vivo for cardiac refractoriness (ERP) using paced guinea pig model. It counts as functional. The method in brief:
(§1)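 Guinea pig paced in vivo model. Hemodynamics recorded in normal sinus rhythm; ERP measured during brief pacing at baseline and 10 min after dosing. Bolus of 1 mL/kg via left ventricular catheter for doses <10 mg/kg; higher doses infused over 1 min. Cumulative dosing every 15 min up to the maximally tolerated dose (dP/dt reduced >50%). ED20 (ERP +20 ms) and dP/dt20 (20% drop in LV pressure-rise rate) derived by linear regression of individual dose-response curves.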

The target of data set [2] is Sodium channel protein type 5 subunit alpha (cardiac sodium channel) (Rattus norvegicus, UniProt P15389). The data set can be described thus: in vitro. The note with it: sodium channel from cardiac myocytes, probe [3H]batrachotoxin ([3H]BTX).
Chain of Sodium channel protein type 5 subunit alpha (cardiac sodium channel) (P15389 whole entry): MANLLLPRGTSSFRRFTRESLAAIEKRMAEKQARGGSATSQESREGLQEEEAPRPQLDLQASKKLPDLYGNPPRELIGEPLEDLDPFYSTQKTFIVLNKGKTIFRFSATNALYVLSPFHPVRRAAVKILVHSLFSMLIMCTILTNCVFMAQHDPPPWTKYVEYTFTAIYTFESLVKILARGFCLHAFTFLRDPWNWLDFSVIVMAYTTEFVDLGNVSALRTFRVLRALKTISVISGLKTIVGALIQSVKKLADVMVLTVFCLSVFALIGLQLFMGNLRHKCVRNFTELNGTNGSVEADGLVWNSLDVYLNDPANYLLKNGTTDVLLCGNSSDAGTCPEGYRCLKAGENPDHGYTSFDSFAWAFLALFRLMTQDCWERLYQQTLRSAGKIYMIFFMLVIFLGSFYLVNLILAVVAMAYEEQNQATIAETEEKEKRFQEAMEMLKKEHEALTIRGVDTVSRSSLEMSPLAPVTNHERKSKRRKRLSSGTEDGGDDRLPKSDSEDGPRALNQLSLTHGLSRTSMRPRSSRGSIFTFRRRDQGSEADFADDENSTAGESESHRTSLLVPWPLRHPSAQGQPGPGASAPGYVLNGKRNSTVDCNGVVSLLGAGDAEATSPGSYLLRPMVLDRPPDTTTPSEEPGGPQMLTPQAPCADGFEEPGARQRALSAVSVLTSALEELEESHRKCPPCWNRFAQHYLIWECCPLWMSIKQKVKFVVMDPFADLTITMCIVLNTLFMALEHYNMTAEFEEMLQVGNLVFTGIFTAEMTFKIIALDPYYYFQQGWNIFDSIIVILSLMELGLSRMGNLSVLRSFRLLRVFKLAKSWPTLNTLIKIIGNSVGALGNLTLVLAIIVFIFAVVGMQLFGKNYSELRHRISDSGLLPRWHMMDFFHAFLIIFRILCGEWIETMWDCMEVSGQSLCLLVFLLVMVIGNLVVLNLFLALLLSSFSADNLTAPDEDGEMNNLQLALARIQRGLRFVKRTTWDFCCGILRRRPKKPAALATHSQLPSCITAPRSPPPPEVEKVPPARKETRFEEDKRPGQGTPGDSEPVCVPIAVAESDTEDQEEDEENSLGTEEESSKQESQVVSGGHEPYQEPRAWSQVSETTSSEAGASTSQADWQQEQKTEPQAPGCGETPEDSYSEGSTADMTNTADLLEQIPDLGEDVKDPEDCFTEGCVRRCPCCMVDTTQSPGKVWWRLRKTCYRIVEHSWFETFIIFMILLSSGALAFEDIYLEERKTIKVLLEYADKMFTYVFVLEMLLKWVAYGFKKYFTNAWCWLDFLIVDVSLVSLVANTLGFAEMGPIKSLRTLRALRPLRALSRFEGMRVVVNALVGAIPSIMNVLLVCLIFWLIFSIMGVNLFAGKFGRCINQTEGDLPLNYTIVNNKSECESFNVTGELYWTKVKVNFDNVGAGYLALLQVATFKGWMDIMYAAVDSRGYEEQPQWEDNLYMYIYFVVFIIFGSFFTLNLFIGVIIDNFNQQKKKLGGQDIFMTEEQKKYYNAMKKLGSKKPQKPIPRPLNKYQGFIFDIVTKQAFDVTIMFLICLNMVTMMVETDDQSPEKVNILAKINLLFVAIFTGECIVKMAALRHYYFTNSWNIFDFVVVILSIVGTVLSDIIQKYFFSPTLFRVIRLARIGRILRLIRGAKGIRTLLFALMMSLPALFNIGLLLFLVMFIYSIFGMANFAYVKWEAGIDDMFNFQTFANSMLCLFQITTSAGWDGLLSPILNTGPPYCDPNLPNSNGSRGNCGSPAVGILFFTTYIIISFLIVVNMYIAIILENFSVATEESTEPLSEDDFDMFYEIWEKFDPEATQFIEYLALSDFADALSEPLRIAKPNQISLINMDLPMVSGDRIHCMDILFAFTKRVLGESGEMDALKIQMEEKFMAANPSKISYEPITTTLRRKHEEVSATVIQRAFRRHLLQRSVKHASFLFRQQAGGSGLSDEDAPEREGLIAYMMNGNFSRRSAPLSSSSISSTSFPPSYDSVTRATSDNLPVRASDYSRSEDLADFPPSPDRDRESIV
Data set [3] has as its system Cavia porcellus. The data set can be described thus: In vivo index of cardiac contractility using paced guinea pig model. It counts as functional. The method in brief: as §1

Molecules are shown by their SMILES. Bounds are passed on as bounds.

Usually inhibition stands for how much of the control response was suppressed. Lower therefore signals a weak effect. `CN1Cc2ccccc2C(c2ccccc2)N=C1COc1ccccc1.Cl` (stereo unspecified): the ED20 in the data set with Cavia porcellus [1] was 0.3 mg/kg. Besides, the inhibition at 10 µM in data set [2] amounted to 98%.
On to `CC1=NC(C)(c2ccccc2)c2ccccc2CN1C.O=C(O)/C=C/C(=O)O` (stereo unspecified), for which the dP/dt20 in the data set with Cavia porcellus [3] is 0.9 mg/kg. Besides, the ED20 with Cavia porcellus [1] amounted to 0.8 mg/kg. For the same molecule, testing at 10 µM in data set [2] gave an inhibition of 71%.
For `CCC1=NC(c2cccc3ccccc23)c2ccccc2CN1C` (stereo unspecified) the same measures were 0.2 mg/kg, 0.6 mg/kg and 94%.
On the same counts, the results for `CCC1=NC(c2ccccc2)c2ccc3ccccc3c2CN1C` (stereo unspecified) are 0.06 mg/kg, 0.3 mg/kg and 98%.
For `COc1ccc(C2N=C(CCc3ccccc3)N(C)Cc3ccccc32)cc1.Cl` (stereo unspecified) the same measures were 0.1 mg/kg, 0.1 mg/kg and 95%.
With `CN1Cc2ccccc2C(c2ccc(Cl)cc2)N=C1CCc1ccccc1` (stereo unspecified), the dP/dt20 with Cavia porcellus [3] came to 0.2 mg/kg. For the same molecule, the ED20 in the data set with Cavia porcellus [1] was 0.2 mg/kg. The molecule also gave an inhibition at 10 µM in data set [2] of 96%.
Molecule `CN1Cc2ccccc2C(c2ccccc2)N=C1N.Cl` (stereo unspecified) had a dP/dt20 with Cavia porcellus [3] of 1 mg/kg. In the data set on Cavia porcellus [1], this molecule had an ED20 of 1.7 mg/kg. In addition, the inhibition at 10 µM in data set [2] was 91%.
For `CCN(CC)CCNC1=NC(c2ccccc2)c2ccccc2CN1C.O=C(O)/C=C/C(=O)O` (stereo unspecified) the same measures were 0.9 mg/kg, 0.7 mg/kg and 98%.
For `CN(C)CC1=NC(C)(c2ccccc2)c2ccccc2CN1C` (stereo unspecified) the same measures were 0.02 mg/kg, 0.8 mg/kg and 57%.
Regarding `CN1CCN(CC2=NC(c3ccccc3)c3ccccc3CN2C)CC1.O=C(O)/C=C/C(=O)O` (stereo unspecified), the dP/dt20 in the data set on Cavia porcellus [3] was 0.1 mg/kg. This molecule also registered an ED20 in the data set on Cavia porcellus [1] of 0.4 mg/kg. The molecule further returned an inhibition at 10 µM in data set [2] of 38%.
On the same counts, the results for `CCN(CC)CCNC(=O)c1ccc(NS(C)(=O)=O)cc1` [SEMATILIDE] are 18.7 mg/kg, 1.9 mg/kg and 0%.
On the same counts, the results for `CCN(CC)CC(=O)Nc1c(C)cccc1C` [LIDOCAINE] are 4.3 mg/kg, 8 mg/kg and 10%.
With `CCOC(=O)CC1=NC(C)(c2ccccc2)c2ccccc2CN1C` (stereo unspecified), the dP/dt20 in the data set on Cavia porcellus [3] came out at 0.007 mg/kg. The same molecule displayed an ED20 in the data set with Cavia porcellus [1] of 0.3 mg/kg. Moreover, testing at 10 µM in data set [2] gave an inhibition of 79%.
On the same counts, the results for `CN1Cc2ccccc2C(C)(c2ccccc2)N=C1CCc1ccccc1` (stereo unspecified) are 0.9 mg/kg, 0.34 mg/kg and 97%.
For `CCC1=NC(COC)(c2ccccc2)c2ccccc2CN1C` (stereo unspecified) the same measures were 0.1 mg/kg, 2.5 mg/kg and 45%.
For `CCC1=NCc2ccccc2C(c2ccccc2)N1Cc1ccccc1.Cl` (stereo unspecified) the same measures were 0.3 mg/kg, over 3 mg/kg and 97%.
With `COc1ccc(CCC2=NC(c3ccccc3)c3ccccc3CN2C)cc1.Cl` (stereo unspecified), in the data set with Cavia porcellus [3], the dP/dt20 was found to be 0.66 mg/kg. The molecule further returned an ED20 with Cavia porcellus [1] of 0.1 mg/kg. For the same molecule, the inhibition at 10 µM in data set [2] was determined as 91%.
For `CCC1=NC(c2ccccc2)c2ccccc2CN1C(C)C.Cl` (stereo unspecified) the same measures were 0.15 mg/kg, 0.2 mg/kg and 87%.
For `CCC1=NC(C(C)=O)(c2ccccc2)c2ccccc2CN1C.O=C(O)/C=C/C(=O)O` (stereo unspecified) the same measures were 0.45 mg/kg, 0.9 mg/kg and 28%.
`CN1Cc2ccccc2C(c2ccccc2)N=C1N1CCCC1` (stereo unspecified): the ED20 in the data set with Cavia porcellus [1] was 0.2 mg/kg. The same molecule had an inhibition at 10 µM in data set [2] of 100%.
For the molecule `CN1Cc2ccccc2C(C)(c2ccccc2)N=C1CCl` (stereo unspecified), the dP/dt20 in the data set with Cavia porcellus [3] is 0.002 mg/kg. Further, the ED20 with Cavia porcellus [1] was determined as 0.4 mg/kg. In data set [2], this molecule came in with an inhibition at 10 µM of 82%.
For `CCC1=NC(Cc2ccccc2)c2ccccc2CN1C` (stereo unspecified) the same measures were 0.2 mg/kg, 0.2 mg/kg and 84%.
On the same counts, the results for `CN1Cc2ccccc2C(c2ccccc2)N=C1CCC1CCCCC1.Cl` (stereo unspecified) are 0.66 mg/kg, 0.1 mg/kg and 98%.
In the case of `CN1Cc2ccccc2C(c2ccccc2)N=C1N1CCOCC1.Cl` (stereo unspecified), in the data set on Cavia porcellus [3], the dP/dt20 was 0.4 mg/kg. In the data set with Cavia porcellus [1], this molecule showed an ED20 of 0.6 mg/kg. This molecule also yielded an inhibition at 10 µM in data set [2] of 49%.
`CCC1=NC(c2ccccc2)c2ccccc2CN1.Cl` (stereo unspecified) had a dP/dt20 with Cavia porcellus [3] of 0.2 mg/kg. In the data set on Cavia porcellus [1], this molecule had an ED20 of 1.1 mg/kg. In addition, at 10 µM the inhibition in data set [2] was 84%.
For `CCCC1=NC(c2ccccc2)c2ccccc2CN1C.Cl` (stereo unspecified) the same measures were 0.8 mg/kg, 0.4 mg/kg and 72%.
For `CC(C)NCC(O)c1ccc(NS(C)(=O)=O)cc1` (stereo unspecified) [SOTALOL] the same measures were 1.9 mg/kg, 1.3 mg/kg and 0%.
On the same counts, the results for `CCCCCC1=NC(c2ccccc2)c2ccccc2CN1C.Cl` (stereo unspecified) are 0.08 mg/kg, 0.1 mg/kg and 95%.
Turning to `CN1Cc2ccccc2C(c2ccccc2)N=C1c1ccccc1` (stereo unspecified), the dP/dt20 with Cavia porcellus [3] amounted to 1.1 mg/kg. Further, the ED20 with Cavia porcellus [1] worked out at 0.3 mg/kg. For the same molecule, the inhibition at 10 µM in data set [2] came to 85%.
On the same counts, the results for `CCC1=NC(CC)(c2ccccc2)c2ccccc2CN1C` (stereo unspecified) are 0.1 mg/kg, 0.2 mg/kg and 78%.
On the same counts, the results for `CN1Cc2ccccc2C(c2ccccc2)N=C1CCCc1ccccc1.Cl` (stereo unspecified) are 0.12 mg/kg, 0.2 mg/kg and 100%.
For `CC(C)C1=NC(C)(c2ccccc2)c2ccccc2CN1C` (stereo unspecified) the same measures were 0.7 mg/kg, 0.8 mg/kg and 50%.
Consider `CN1Cc2ccccc2C(C)(c2ccccc2)N=C1CN1CCOCC1` (stereo unspecified), for which the dP/dt20 with Cavia porcellus [3] came out at 0.1 mg/kg. This molecule displayed an ED20 with Cavia porcellus [1] of 2.4 mg/kg. In addition, testing at 10 µM in data set [2] gave an inhibition of 51%.
On the same counts, the results for `CCCCCCCCC1=NC(c2ccccc2)c2ccccc2CN1C.Cl` (stereo unspecified) are 0.1 mg/kg, 0.2 mg/kg and 81%.
In turn, `COc1ccc(C(=O)Nc2ccccc2CCC2CCCCN2C)cc1` (stereo unspecified) [ENCAINIDE] yielded a dP/dt20 with Cavia porcellus [3] of 0.003 mg/kg. This molecule showed an ED20 in the data set with Cavia porcellus [1] of 0.7 mg/kg. Also, the inhibition at 10 µM in data set [2] is 55%.
In turn, `CCCCC1=NC(c2ccccc2)c2ccccc2CN1C.Cl` (stereo unspecified) gave a dP/dt20 with Cavia porcellus [3] of 0.1 mg/kg. The same molecule gave an ED20 in the data set on Cavia porcellus [1] of 0.1 mg/kg. The same molecule displayed an inhibition at 10 µM in data set [2] of 83%.
`CCN(CC)CC1=NC(C)(c2ccccc2)c2ccccc2CN1C.Cl` (stereo unspecified) returned a dP/dt20 in the data set on Cavia porcellus [3] of 0.01 mg/kg. This molecule also yielded an ED20 in the data set on Cavia porcellus [1] of over 20 mg/kg. Besides, in data set [2], the inhibition at 10 µM was found to be 90%.
On the same counts, the results for `CN1Cc2ccccc2C(c2ccccc2)N=C1Cc1ccccc1.Cl` (stereo unspecified) are 0.15 mg/kg, 0.3 mg/kg and 95%.
On to `CN1Cc2ccccc2C(c2ccccc2)N=C1COc1ccc(Cl)cc1` (stereo unspecified), for which the dP/dt20 with Cavia porcellus [3] was determined as 0.17 mg/kg. For the same molecule, the ED20 in the data set with Cavia porcellus [1] stood at 0.2 mg/kg. In data set [2], this molecule gave an inhibition at 10 µM of 100%.
With `CN1Cc2ccccc2C(c2ccccc2)N=C1CN1CCCCC1.O=C(O)/C=C/C(=O)O` (stereo unspecified), the dP/dt20 in the data set with Cavia porcellus [3] came out at 0.002 mg/kg. The ED20 in the data set on Cavia porcellus [1] was 0.4 mg/kg. Moreover, the inhibition at 10 µM in data set [2] stood at 94%.
For `CN1Cc2ccccc2C(c2ccccc2)N=C1CN1CCOCC1.O=C(O)/C=C/C(=O)O` (stereo unspecified) the same measures were 0.11 mg/kg, 0.25 mg/kg and 57%.
For `COc1ccc(OCC2=NC(c3ccccc3)c3ccccc3CN2C)cc1.Cl` (stereo unspecified) the same measures were 0.48 mg/kg, 0.1 mg/kg and 98%.
On the same counts, the results for `CC1=NC(c2ccccc2)c2ccccc2CN1C` (stereo unspecified) are 0.9 mg/kg, 1.2 mg/kg and 52%.
`CN1Cc2ccccc2C(Cc2ccccc2)N=C1CCc1ccccc1.O=C(O)/C=C/C(=O)O` (stereo unspecified) had a dP/dt20 with Cavia porcellus [3] of 0.04 mg/kg. This molecule also displayed an ED20 with Cavia porcellus [1] of 0.2 mg/kg. In data set [2], this molecule had an inhibition at 10 µM of 97%.
On the same counts, the results for `CCC1=NC(c2ccccc2)c2ccccc2CN1Cc1ccccc1.Cl` (stereo unspecified) are 0.2 mg/kg, 1 mg/kg and 98%.
On to `CCC1=NC(c2ccccc2)c2ccccc2C(c2ccccc2)N1C` (stereo unspecified), for which the dP/dt20 with Cavia porcellus [3] is 0.01 mg/kg. This molecule also registered an ED20 in the data set on Cavia porcellus [1] of over 20 mg/kg. The inhibition at 10 µM in data set [2] is 97%.
For `CN1C=NC(c2ccccc2)c2ccccc2C1` (stereo unspecified) the same measures were 0.9 mg/kg, 1.4 mg/kg and 68%.
Molecule `CN(C)CC1=NC(c2ccccc2)c2ccccc2CN1C.O=C(O)/C=C/C(=O)O` (stereo unspecified) displayed an ED20 in the data set with Cavia porcellus [1] of 0.6 mg/kg. The same molecule showed an inhibition at 10 µM in data set [2] of 44%.
